# Measurements of several laboratories.
# Target: Calcium-dependent protein kinase 1 (CDPK1, Plasmodium falciparum, UniProt P62344)
SMILES,test,setting,measurement,value
C=CC(=O)N1CCC(C(=O)NCC(=O)N2CCN(c3nc(-c4cnc(N)nc4C(F)F)nc(N4CCOCC4)n3)CC2)CC1,"binding, competition with immobilised ligand",1 µM,remaining binding,81%
COc1ccnn2ncc(-c3ccnc(N(C)C)n3)c12,binding,1 µM,remaining binding,81%
O=C(Nc1c[nH]nc1C(=O)NC1CCNCC1)c1cc(F)cc(F)c1,"binding, competition with immobilised ligand",1 µM,remaining binding,89%
CNC(=O)[C@@H]1CC[C@@H](n2c(-c3ccc4cnccc4c3)nc3ccc(C(=O)NCc4cccc(C(N)=O)c4)cc32)C1,"binding, competition with immobilised ligand",1 µM,remaining binding,99%
FC(F)(F)Oc1cccc(-c2cnc3ccc(-c4ccncc4)nn23)c1,"binding, competition with immobilised ligand",5 µM,remaining binding,4.5%
Cc1nn(C)cc1-c1nc2c(N3CCN(Cc4ccc(Cl)cc4)CC3)c(Cl)cnc2[nH]1,"binding, competition with immobilised ligand",1 µM,remaining binding,100%
Nc1ncc2c(n1)-c1c([nH]c3ccc(C#CC4CC4)cc13)CCCC2,"binding, competition with immobilised ligand",1 µM,remaining binding,79%
Nc1ncnc2occ(-c3ccc(NC(=O)Nc4cc(C(F)(F)F)ccc4F)cc3)c12,"cell-free assay, inhibitor",20 µM,remaining signal,1.2%
C[C@@H]1CCN(c2nccc(-c3cnn4ncccc34)n2)C1,binding,1 µM,remaining binding,85%
COc1cnc(Nc2cccc(S(N)(=O)=O)c2)nc1N1CCN(c2ccccc2)CC1,"binding, competition with immobilised ligand",1 µM,remaining binding,86%
c1cncc(-c2cccc(Nc3nccc(NC4CCCCC4)n3)c2)c1,"binding, competition with immobilised ligand",10 µM,remaining binding,24%
Cc1ccc(C(=O)Nc2ccc(CN3CCN(C)CC3)c(C(F)(F)F)c2)cc1C#Cc1cnc2cccnn12,"enzyme activity, inhibitor",23.5 nM,remaining activity,16%
O=C(NCC1CCOCC1)c1n[nH]cc1NC(=O)c1c(F)cccc1F,"binding, competition with immobilised ligand",1 µM,remaining binding,83%
N[C@@H]1CCN(c2nccc(-c3cnn4ncccc34)n2)C1,binding,1 µM,remaining binding,91%
CCN1CCN(Cc2ccc(C(=O)Nc3ccc(C)c(Oc4ccc5c(c4)CC(=O)N5)c3)cc2C(F)(F)F)CC1,"binding, competition with immobilised ligand",1 µM,remaining binding,68%
